One experiment relates to MT4. Description: Inhibition of cytopathic effect of HIV-1 in MT-4 cells. Type of experiment: functional, cell-based. As to conditions: Homo sapiens. (Cytopathic effects are the visible damage that an infection or toxin causes in cultured cells.)
Experiment [1] addresses Human immunodeficiency virus type 1 protease (Human immunodeficiency virus 1, UniProt Q72874). The experiment in a line: Inhibitory activity against HIV-1 protease. The procedure, abridged: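 IC50 against HIV-1 proteinase, from duplicate determinations at each inhibitor concentration, with mean values used for analysis. Results were standardized against a control run in every assay.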

The structures appear in SMILES notation.

`CC1(C)S[C@H]([C@H](NC(=O)Cc2ccccc2)C(=O)NCc2ccccc2)N[C@H]1C(=O)N[C@H](Cc1ccccc1)[C@H](O)CC(N)=O`: in the experiment on MT4, the EC50 – broadly, the concentration needed to bring the measured effect to its halfway point – was greater than 100 µM. Also, the IC50 (commonly the concentration needed to halve the response being measured) in experiment [1] was determined as 0.082 µM.
`C[C@H](Cc1ccccc1)NC(=O)[C@@H]1N[C@@H]([C@H](NC(=O)Cc2ccccc2)C(=O)NCc2ccccc2)SC1(C)C` had an IC50 in experiment [1] greater than 180 µM.
Regarding `CC(C)[C@H](CO)NC(=O)[C@@H]1N[C@@H]([C@H](NC(=O)Cc2ccccc2)C(=O)NCc2ccccc2)SC1(C)C`, the IC50 in experiment [1] is greater than 4.7 µM.
In the experiment with MT4, `CC1(C)S[C@H]([C@H](NC(=O)Cc2ccccc2)C(=O)NCc2ccccc2)N[C@H]1C(=O)N[C@H](Cc1ccccc1)[C@H](O)CC(=O)NCc1ccccc1` showed an EC50 of 4.7 µM. This molecule came in with an IC50 in experiment [1] of 0.0046 µM.
In the experiment with MT4, `CC(C)CNC(=O)C[C@@H](O)[C@@H](Cc1ccccc1)NC(=O)[C@@H]1N[C@@H]([C@H](NC(=O)Cc2ccccc2)C(=O)NCc2ccccc2)SC1(C)C` came in with an EC50 greater than 150 µM. The IC50 in experiment [1] worked out at 0.069 µM.
In the experiment on MT4, `CC1(C)S[C@H]([C@H](NC(=O)Cc2ccccc2)C(=O)NCc2ccccc2)N[C@H]1C(=O)N[C@H](Cc1ccccc1)[C@H](O)CC(=O)N[C@@H](CO)c1ccccc1` showed an EC50 greater than 100 µM. Besides, the IC50 in experiment [1] worked out at 0.19 µM.
`C[C@H](CO)NC(=O)[C@@H]1N[C@@H]([C@H](NC(=O)Cc2ccccc2)C(=O)NCc2ccccc2)SC1(C)C` came in with an IC50 in experiment [1] greater than 20 µM.
`CC(C)C[C@H](CO)NC(=O)[C@@H]1N[C@@H]([C@H](NC(=O)Cc2ccccc2)C(=O)NCc2ccccc2)SC1(C)C`: the IC50 in experiment [1] is greater than 4.6 µM.
On the same count and under the same terms, as for `CC1(C)S[C@H]([C@H](NC(=O)Cc2ccccc2)C(=O)NCc2ccccc2)N[C@H]1C(=O)NCCO`, the figure is 180 µM; as for `CCCCC(CO)NC(=O)[C@@H]1N[C@@H]([C@H](NC(=O)Cc2ccccc2)C(=O)NCc2ccccc2)SC1(C)C` (some centres not stated) [listing 1 of 2 here], greater than 4.6 µM; as for `CCC(C)C(CO)NC(=O)[C@@H]1N[C@@H]([C@H](NC(=O)Cc2ccccc2)C(=O)NCc2ccccc2)SC1(C)C` (some centres not stated), greater than 0.54 µM.
In the experiment with MT4, `CC1(C)S[C@H]([C@H](NC(=O)Cc2ccccc2)C(=O)NCc2ccccc2)N[C@H]1C(=O)N[C@H](Cc1ccccc1)[C@H](O)CC(=O)N[C@H](CO)c1ccccc1` came in with an EC50 of 10.6 µM. The IC50 in experiment [1] was 0.17 µM.
Turning to `CC1(C)S[C@H]([C@H](NC(=O)Cc2ccccc2)C(=O)NCc2ccccc2)N[C@H]1C(=O)N[C@H](Cc1ccccc1)[C@@H](O)CC(=O)NCc1ccccc1`, in experiment [1], the midpoint of inhibition, the IC50, lay at 2.9 µM.
In the experiment on MT4, `CC1(C)S[C@H]([C@H](NC(=O)Cc2ccccc2)C(=O)NCc2ccccc2)N[C@H]1C(=O)N[C@H](Cc1ccccc1)C(O)CNC(=O)Cc1ccccc1` (some centres not stated) registered an EC50 greater than 100 µM. This molecule registered an IC50 in experiment [1] of 0.053 µM.
In experiment [1], `CC(C)CNC(=O)C[C@H](O)[C@@H](Cc1ccccc1)NC(=O)[C@@H]1N[C@@H]([C@H](NC(=O)Cc2ccccc2)C(=O)NCc2ccccc2)SC1(C)C` showed an IC50 of 2.8 µM.
On to `CC1(C)S[C@H]([C@H](NC(=O)Cc2ccccc2)C(=O)NCc2ccccc2)N[C@H]1C(=O)NCC(O)CNC(=O)[C@@H]1N[C@@H]([C@H](NC(=O)Cc2ccccc2)C(=O)NCc2ccccc2)SC1(C)C`, for which, in the experiment with MT4, the EC50 was 2.6 µM. Besides, 0.005 µM corresponded to half-maximal inhibition in experiment [1] (IC50).
For the molecule `CC1(C)S[C@H]([C@H](NC(=O)Cc2ccccc2)C(=O)NCc2ccccc2)N[C@H]1C(=O)N[C@H](Cc1ccccc1)[C@H](O)CC(=O)N[C@H](CO)Cc1ccccc1`, the EC50 with MT4 is greater than 100 µM. The same molecule had an IC50 in experiment [1] of 0.22 µM.
On to `CC1(C)S[C@H]([C@H](NC(=O)Cc2ccccc2)C(=O)NCc2ccccc2)N[C@H]1C(=O)N[C@H](Cc1ccccc1)[C@H](O)CC(=O)N[C@@H](CO)Cc1ccccc1`, for which the EC50 in the experiment on MT4 is greater than 100 µM. Further, in experiment [1], the 50% inhibitory concentration (IC50) amounted to 0.17 µM.
In experiment [1], `CC1(C)S[C@H]([C@H](NC(=O)Cc2ccccc2)C(=O)NCc2ccccc2)N[C@H]1C(=O)N[C@@H](CO)Cc1ccccc1` yielded an IC50 of 0.15 µM.
In experiment [1], `CC1(C)S[C@H]([C@H](NC(=O)Cc2ccccc2)C(=O)NCc2ccccc2)N[C@H]1C(=O)N[C@H](CO)Cc1ccccc1` had an IC50 greater than 170 µM.
Still for that read-out and setting: as for `CC1(C)S[C@H]([C@H](NC(=O)Cc2ccccc2)C(=O)NCc2ccccc2)N[C@H]1C(=O)NCCCNC(=O)[C@@H]1N[C@@H]([C@H](NC(=O)Cc2ccccc2)C(=O)NCc2ccccc2)SC1(C)C`, the figure is 0.54 µM; as for `CC1(C)S[C@H]([C@H](NC(=O)Cc2ccccc2)C(=O)NCc2ccccc2)N[C@H]1C(=O)N[C@H](CO)CCc1ccccc1`, 26 µM.
Turning to `CCCCC(CO)NC(=O)[C@@H]1N[C@@H]([C@H](NC(=O)Cc2ccccc2)C(=O)NCc2ccccc2)SC1(C)C` (some centres not stated) [listing 2 of 2 here], the IC50 in experiment [1] worked out at 0.25 µM.
With `CC1(C)S[C@H]([C@H](NC(=O)Cc2ccccc2)C(=O)NCc2ccccc2)N[C@H]1C(=O)N[C@H](Cc1ccccc1)[C@@H](O)CC(N)=O`, the IC50 in experiment [1] turned out to be 1.9 µM.
In experiment [1], `C[C@@H](Cc1ccccc1)NC(=O)[C@@H]1N[C@@H]([C@H](NC(=O)Cc2ccccc2)C(=O)NCc2ccccc2)SC1(C)C` registered an IC50 greater than 180 µM.
On to `CC1(C)S[C@H]([C@H](NC(=O)Cc2ccccc2)C(=O)NCc2ccccc2)N[C@H]1C(=O)N[C@H](Cc1ccccc1)[C@H](O)CC(=O)NCCCO`, for which the EC50 in the experiment with MT4 came to 5.7 µM. In addition, it took 0.054 µM to reach half-maximal inhibition in experiment [1] (IC50).
As to `CC1(C)S[C@H]([C@H](NC(=O)Cc2ccccc2)C(=O)NCc2ccccc2)N[C@H]1C(=O)N[C@H](Cc1ccccc1)[C@H](O)CC(=O)NCC(O)CO` (some centres not stated), the midpoint of the response in the experiment with MT4, the EC50, lay at 40 µM. Also, half-maximal inhibition in experiment [1] (IC50) was put at 0.095 µM.
For `CC1(C)S[C@H]([C@H](NC(=O)Cc2ccccc2)C(=O)NCc2ccccc2)N[C@H]1C(=O)N[C@H](Cc1ccccc1)[C@H](O)CC(=O)NCCO`, the IC50 in experiment [1] amounted to 1.1 µM.
For the molecule `CC1(C)S[C@H]([C@H](NC(=O)Cc2ccccc2)C(=O)NCc2ccccc2)N[C@H]1C(=O)N[C@@H](CO)CCc1ccccc1`, inhibition in experiment [1] was half-maximal at 25 µM (IC50).
As to `CC1(C)S[C@H]([C@H](NC(=O)Cc2ccccc2)C(=O)NCc2ccccc2)N[C@H]1C(=O)N[C@H](Cc1ccccc1)[C@H](O)CC(=O)NCCc1ncc[nH]1`, the IC50 in experiment [1] amounted to 0.3 µM.
Still for that read-out and setting: as for `CC1(C)S[C@H]([C@H](NC(=O)Cc2ccccc2)C(=O)NCc2ccccc2)N[C@H]1C(N)=O`, the figure is greater than 230 µM.

The values are drawn from ChEMBL document CHEMBL1126855, “Synthesis and structure-activity relationships of a series of penicillin-derived HIV proteinase inhibitors containing a stereochemically unique peptide isostere” (J Med Chem, 1993).
